Experimental findings from ChEMBL document CHEMBL1212830, “The structure-activity relationship of the 3-oxy site in the anticonvulsant (R)-N-benzyl 2-acetamido-3-methoxypropionamide” (J Med Chem, 2010) are described below.

For data set [1], the system named is Mus musculus. In words: Anticonvulsant activity in ip dosed 6 Hz psychomotor seizure model of albino Carworth Farms number 1 mouse assessed as protection against seizure. It counts as functional. To be noted: albino Carworth Farms number 1, ip. Put shortly: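 Psychomotor 6 Hz seizure test at 32 mA in mice, compound given intraperitoneally, run within the NINDS Anticonvulsant Screening Program. Median effective dose (ED50) in mg/kg from quantitative screening.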

Data set [2] concerns Rattus norvegicus. Description: Anticonvulsant activity in po dosed albino Sprague-Dawley rat assessed as protection against maximal electroshock-induced seizure. To be noted: albino Spague-Dawley. It counts as functional. The essentials:
(§1)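 Maximal electroshock (MES) seizure test within the NINDS Anticonvulsant Screening Program. Protection is scored as block of induced hind limb extension. Mice are dosed ip and rats po.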

Data set [3] relates to Rattus norvegicus. In words: Protective index, ratio of neurotoxicity TD50 to anticonvulsant ED50 for po dosed albino Spague-Dawley rat. It counts as functional. The essentials: (§2)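 Protective index is calculated as rotorod TD50 divided by MES ED50, both in mg/kg and from the same species and route (mice ip, rats po).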
The nature of data set [4]: Neurotoxicity in po dosed albino Sprague-Dawley rat by rotarod test. It counts as toxicity, organism-based, albino Spague-Dawley. The following applies: in vivo. The essentials:
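Rotorod test for behavioural neurotoxicity (mice ip, rats po). Median dose causing neurological impairment in 50% of animals (TD50, mg/kg) is determined only for compounds active in the MES test. The highest rat dose tested was 500 mg/kg.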
(In general: The rotarod test checks motor coordination on a turning rod.)

Data set [5] concerns Mus musculus. Description: Anticonvulsant activity in ip dosed albino Carworth Farms number 1 mouse assessed as protection against maximal electroshock-induced seizure. Type of data set: functional. To be noted: albino Carworth Farms number 1, ip. The essentials: as §1
(In general: The maximal electroshock test induces tonic seizures with an electrical stimulus.)

Data set [6] has as its system Rattus norvegicus. Description: Anticonvulsant activity in ip dosed albino Sprague-Dawley rat assessed as protection against maximal electroshock-induced seizure. Type of data set: functional. To be noted: albino Spague-Dawley. The essentials: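 Run under the NINDS Anticonvulsant Screening Program. Rats received compound intraperitoneally as a stated exception to the usual oral rat route. Protection meant blocking hind-limb extension in the maximal electroshock test. ED50 was derived from quantitative dose-response screening of compounds with significant activity.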

Data set [7] can be described thus: Neurotoxicity in ip dosed albino Sprague-Dawley rat by rotarod test. It counts as toxicity, organism-based, albino Spague-Dawley. To be noted: in vivo.
The nature of data set [8]: Neurotoxicity in ip dosed albino Carworth Farms number 1 mouse by rotarod test. Type of data set: toxicity, organism-based. To be noted: in vivo.
Data set [9] deals with Mus musculus. In words: Protective index, ratio of neurotoxicity TD50 to anticonvulsant ED50 for ip dosed albino Carworth Farms number 1 mouse. It counts as functional. The essentials:
as §2

Data set [10] concerns Rattus norvegicus. Description: Neurotoxicity in albino Sprague-Dawley rat assessed as induction of ataxia at up to 3000 mg/kg, po by rotarod test. It counts as toxicity, organism-based, albino Spague-Dawley. Also noted: dose 3000 mg/kg, route oral. The following applies: in vivo. The essentials:
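Rats were dosed orally. Median neurotoxic dose (TD50) was taken from behavioural neurological impairment, judged with the rotarod test. It was determined only for compounds with significant activity in the maximal electroshock test. Testing was done under the NINDS Anticonvulsant Screening Program procedures.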

Regarding `C#CCOC[C@@H](NC(C)=O)C(=O)NCc1ccccc1`, the ED50 with Mus musculus [1] came to 29 mg/kg; with Rattus norvegicus [2] it was 7.9 mg/kg; in the data set on Mus musculus [5], 16 mg/kg. In addition, the “Ratio TD50/ED50” value in the data set on Rattus norvegicus [3] was more than 63. The TD50 in [4] was more than 500 mg/kg.
Regarding `CC(=O)N[C@H](COCCN=[N+]=[N-])C(=O)NCc1ccccc1`, the ED50 in the data set with Mus musculus [1] is 44 mg/kg; in the data set on Rattus norvegicus [2] it was more than 40 mg/kg; in the data set with Rattus norvegicus [6] it was 5.7 mg/kg; with Mus musculus [5], 100 mg/kg. Further, in the data set on Rattus norvegicus [3], the “Ratio TD50/ED50” value was more than 13. The compound also had a TD50 in data set [7] of 78 mg/kg.
As for `CC(=O)N[C@H](COCCN=C=S)C(=O)NCc1ccccc1`, the ED50 in the data set on Rattus norvegicus [2] is less than 30 mg/kg; in the data set on Mus musculus [5], more than 300 mg/kg. The values for the TD50 in [4] and in [8] were more than 30 mg/kg and 100 mg/kg, respectively.
For the compound `[2H]C([2H])([2H])OC[C@@H](NC(C)=O)C(=O)NCc1ccccc1`, the ED50 in the data set on Rattus norvegicus [2] worked out at 5.2 mg/kg. Further, the TD50 in [4] stood at 200 mg/kg.
With `CC(=O)N[C@H](COC1CCCCC1)C(=O)NCc1ccccc1`, the values for the ED50 in the data set with Rattus norvegicus [2] and in the data set on Mus musculus [5] were 30 mg/kg and 100 mg/kg, respectively. In addition, the TD50 in [4] was more than 30 mg/kg; in data set [8], 300 mg/kg.
For `CC#CCOC[C@@H](NC(C)=O)C(=O)NCc1ccccc1`, in that order: 6.4 mg/kg, 30 mg/kg, more than 500 mg/kg and 30 mg/kg.
As for `CC(=O)N[C@H](COCC1CCCCC1)C(=O)NCc1ccccc1`, the ED50 in the data set on Mus musculus [5] was 100 mg/kg. In data set [8], this compound gave a TD50 of 300 mg/kg.
On to `CC(=O)N[C@H](COCc1ccccc1)C(=O)NCc1ccccc1`, for which the ED50 with Rattus norvegicus [2] was more than 30 mg/kg; in the data set on Mus musculus [5], 64 mg/kg. For the same compound, the TD50 in data set [4] was more than 30 mg/kg; in data set [8], 200 mg/kg. Further, the “Ratio TD50/ED50” value in the data set with Mus musculus [9] came out at 3.2.
As for `C=CCCOC[C@@H](NC(C)=O)C(=O)NCc1ccccc1`, the ED50 was 17 mg/kg with Rattus norvegicus [2] and 30 mg/kg in the data set with Mus musculus [5]. The “Ratio TD50/ED50” value in the data set on Rattus norvegicus [3] is more than 29. Further, the TD50 in [4] was more than 500 mg/kg; in data set [8], 100 mg/kg.
Turning to `CC(=O)N[C@H](COCCC1CC1)C(=O)NCc1ccccc1`, the ED50 was more than 30 mg/kg in the data set on Rattus norvegicus [2] and 46 mg/kg in the data set with Mus musculus [5]. In addition, the TD50 in data set [4] was more than 30 mg/kg; in data set [8], 85 mg/kg. The “Ratio TD50/ED50” value with Mus musculus [9] is recorded as 1.9.
Turning to `C#CCCOC[C@@H](NC(C)=O)C(=O)NCc1ccccc1`, the ED50 was determined as 11 mg/kg in the data set on Rattus norvegicus [2] and 30 mg/kg in the data set with Mus musculus [5]. Besides, in the data set with Rattus norvegicus [3], the “Ratio TD50/ED50” value was more than 23. The TD50 is 250 mg/kg in data set [4] and 30 mg/kg in data set [8].
In the case of `CC(=O)N[C@H](COCCc1ccccc1)C(=O)NCc1ccccc1`, the ED50 with Rattus norvegicus [2] was more than 30 mg/kg; with Mus musculus [5], 100 mg/kg. The TD50 is more than 30 mg/kg in [4] and 100 mg/kg in data set [8].
In the case of `CC(=O)N[C@H](COCCC1(C)N=N1)C(=O)NCc1ccccc1`, the ED50 in the data set on Rattus norvegicus [2] is 44 mg/kg; in the data set with Mus musculus [5], 30 mg/kg. Also, in the data set with Rattus norvegicus [3], the “Ratio TD50/ED50” value is listed as more than 11. Further, the TD50 is more than 500 mg/kg in [4] and 100 mg/kg in data set [8].
As for `CC(=O)N[C@H](COCCC=O)C(=O)NCc1ccccc1`, the results for the ED50 with Rattus norvegicus [2] and with Mus musculus [5] were more than 100 mg/kg and more than 300 mg/kg, respectively. The same compound yielded a TD50 in [8] of more than 300 mg/kg.
Take `CC(=O)NCCOC[C@@H](NC(C)=O)C(=O)NCc1ccccc1`: the ED50 in the data set on Rattus norvegicus [2] was more than 30 mg/kg; in the data set with Mus musculus [5] it was more than 300 mg/kg. The TD50 in [4] is more than 30 mg/kg; in [8], more than 300 mg/kg.
In the case of `COCc1cn(CCOC[C@@H](NC(C)=O)C(=O)NCc2ccccc2)nn1`, the ED50 is more than 100 mg/kg with Mus musculus [1] and more than 300 mg/kg in the data set with Mus musculus [5]. This compound also yielded a TD50 in data set [8] of more than 300 mg/kg.
Regarding `COCCOC[C@@H](NC(C)=O)C(=O)NCc1ccccc1`, in the data set with Mus musculus [5], the ED50 was 30 mg/kg. Besides, the TD50 in data set [8] was found to be 300 mg/kg.
For the compound `CC(=O)N[C@H](COC(C)C)C(=O)NCc1ccccc1`, the ED50 in the data set on Mus musculus [1] came out at 23 mg/kg; in the data set with Rattus norvegicus [2] it was 8.6 mg/kg; in the data set with Mus musculus [5], 23 mg/kg. Besides, the “Ratio TD50/ED50” value with Rattus norvegicus [3] is recorded as more than 58; in the data set on Mus musculus [9], 3.3. Moreover, the TD50 in data set [4] was more than 500 mg/kg.
For `CCOC[C@@H](NC(C)=O)C(=O)NCc1ccccc1`, the ED50 with Rattus norvegicus [2] was determined as 5.6 mg/kg; in the data set on Mus musculus [5], 7.9 mg/kg. The “Ratio TD50/ED50” value is more than 89 with Rattus norvegicus [3] and 5.6 in the data set on Mus musculus [9]. This compound also came in with a TD50 in [4] of more than 500 mg/kg.
Regarding `COCCOCCOC[C@@H](NC(C)=O)C(=O)NCc1ccccc1`, the figures for the ED50 in the data set on Mus musculus [1], in the data set with Rattus norvegicus [2] and with Mus musculus [5] were more than 100 mg/kg, more than 30 mg/kg and more than 300 mg/kg, respectively. Further, the TD50 was more than 50 mg/kg in [4] and more than 300 mg/kg in [8].
For the compound `CC(=O)N[C@H](COC(C)(C)C)C(=O)NCc1ccccc1`, the ED50 in the data set on Mus musculus [5] was found to be 30 mg/kg. In addition, in data set [8], the TD50 came to 300 mg/kg.
For `CC(=O)N[C@H](COc1ccccc1)C(=O)NCc1ccccc1`, in that order: 100 mg/kg and more than 600 mg/kg.
For `CC(=O)N[C@H](COCCC1CO1)C(=O)NCc1ccccc1` (mixture of isomers), in that order: more than 300 mg/kg and more than 300 mg/kg.
For `C=CCOCC(NC(C)=O)C(=O)NCc1ccccc1` (racemic), the ED50 in the data set on Mus musculus [5] was 30 mg/kg. In data set [8], this compound came in with a TD50 of 30 mg/kg.
For `COC[C@@H](NC(C)=O)C(=O)NCc1ccccc1` [LACOSAMIDE], in data set [4], the TD50 is more than 500 mg/kg.
Turning to `CCC1(c2ccccc2)C(=O)NC(=O)NC1=O` [PHENOBARBITAL], the ED50 with Rattus norvegicus [2] was 9.1 mg/kg; with Mus musculus [5] it was 22 mg/kg.
Take `O=C1NC(=O)C(c2ccccc2)(c2ccccc2)N1` [PHENYTOIN]: the 50% effective dose (ED50) in the data set with Rattus norvegicus [2] was determined as 30 mg/kg. Besides, the Activity result in the data set on Rattus norvegicus [10] is listed as “Non-toxic”.
In the case of `CCCC(CCC)C(=O)O` [VALPROIC ACID], the ED50 in the data set with Mus musculus [5] is 270 mg/kg.

For orientation: ED50 means the dose at which the effect has come halfway, by size or by number of responders. One may read the TD50 as the 50% point of the dose-response relation for the toxic effect studied. Higher therefore signals lower toxicity.
